In ChEMBL document CHEMBL4665711, “Synthesis of (Z)-3-(arylamino)-1-(3-phenylimidazo[1,5-a]pyridin-1-yl)prop-2-en-1-ones as potential cytotoxic agents” (Bioorg Med Chem Lett, 2020):
Activity calls are given as the source filed them. No cut-off for these calls is given here.

Legend:
HCT-116 [1] = assay: Induction of apoptosis in human HCT-116 cells assessed as increase in late apoptotic cells incubated for 48 hrs by annexin-V and propidium iodide staining based flow cytometry analysis; type: functional, cell-based; details: dose microM 0.5-2.5, time 48.0 hrs
HCT-116 [2] = assay: Induction of apoptosis in human HCT-116 cells assessed as necrotic cells at 2.5 uM incubated for 48 hrs by annexin-V and propidium iodide staining based flow cytometry analysis (reference value: 0.36 %); type: functional
HCT-116 [3] = assay: Induction of apoptosis in human HCT-116 cells assessed as necrotic cells at 1 uM incubated for 48 hrs by annexin-V and propidium iodide staining based flow cytometry analysis (reference value: 0.36 %); type: functional
HCT-116 [4] = assay: Induction of apoptosis in human HCT-116 cells assessed as necrotic cells at 0.5 uM incubated for 48 hrs by annexin-V and propidium iodide staining based flow cytometry analysis (reference value: 0.36 %); type: functional
HCT-116 [5] = assay: Induction of apoptosis in human HCT-116 cells assessed as early apoptotic cells at 0.5 uM incubated for 48 hrs by annexin-V and propidium iodide staining based flow cytometry analysis (reference value: 1.87 %); type: functional
HCT-116 [6] = assay: Induction of mitochondrial membrane potential loss in human HCT-116 cells assessed as cells with depolarized mitochondria by measuring increase in J-monomer green fluorescence intensity at 1 uM incubated for 48 hrs by JC1 staining based flow cytometry analysis (reference value: 12.53 %); type: functional
HCT-116 [7] = assay: Induction of mitochondrial membrane potential loss in human HCT-116 cells assessed as cells with depolarized mitochondria by measuring increase in J-monomer green fluorescence intensity at 2.5 uM incubated for 48 hrs by JC1 staining based flow cytometry analysis (reference value: 12.53 %); type: functional
HCT-116 [8] = assay: Induction of ROS production in human HCT-116 cells incubated for 24 hrs by DCFDA staining based fluorescence microscopic analysis; type: functional, cell-based; details: dose microM 0.5-2.5, time 24.0 hrs
Summary of the method: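 For intracellular ROS, HCT-116 cells were incubated at 0.5, 1 and 2.5 µM for 24 h and stained with DCFDA. Cells were imaged by fluorescence microscopy, and DCF fluorescence was quantified at 480/535 nm excitation/emission in arbitrary units against control.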

HCT-116 [9] = assay: Induction of apoptosis in human HCT-116 cells assessed as loose cell structure at 0.5 to 2.5 uM incubated for 48 hrs by DAPI staining based fluorescence microscopic analysis; type: functional; details: dose microM 0.5-2.5, time 48.0 hrs
Summary of the method: (§1)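 Nuclear morphology was imaged by fluorescence microscopy using a DAPI filter at 200×; untreated cells served as control.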

HCT-116 [10] = assay: Induction of apoptosis in human HCT-116 cells assessed as micronuclei formation at 0.5 to 2.5 uM incubated for 48 hrs by DAPI staining based fluorescence microscopic analysis; type: functional, cell-based; details: dose microM 0.5-2.5, time 48.0 hrs; summary of the method: as §1
HCT-116 [11] = assay: Induction of apoptosis in human HCT-116 cells assessed as increase in DNA breakdown incubated for 24 hrs by acridine orange staining based microscopic analysis; type: functional, cell-based; details: dose microM 0.5-2.5, time 24.0 hrs
Summary of the method: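 HCT-116 cells were incubated at 0.5, 1.0 and 2.5 µM for 24 h and stained with acridine orange. Green fluorescence (excitation 480-490 nm), chromatin distribution and blebbing were inspected microscopically at 200× against untreated controls.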

HCT-116 [12] = assay: Inhibition of colony formation in human HCT-116 cells incubated for 10 days by crystal violet staining based assay; type: functional, cell-based; details: dose microM 0.25-1, time 10.0 day
Summary of the method: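 HCT-116 cells exposed in medium to 0.25, 0.5 and 1 μM over 10 days to allow colonies to form. Colonies visualised by crystal violet staining and counted relative to untreated control cells.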

HCT-116 [13] = assay: Induction of cell cycle arrest in human HCT-116 cells assessed as G0/G1 phase incubated for 48 hrs by propidium iodide based flow cytometry analysis; type: functional; details: dose microM 0.5-2.5, time 48.0 hrs
HCT-116 [14] = assay: Induction of cell cycle arrest in human HCT-116 cells assessed as S phase at 2.5 uM incubated for 48 hrs by propidium iodide based flow cytometry analysis (reference value: 7.8 %); type: functional
HCT-116 [15] = assay: Induction of cell cycle arrest in human HCT-116 cells assessed as S phase at 0.5 uM incubated for 48 hrs by propidium iodide based flow cytometry analysis (reference value: 7.8 %); type: functional
B16-F10 = assay: Cytotoxicity against mouse B16-F10 cells assessed as reduction in cell viability incubated for 48 hrs by MTT assay; type: functional, cell-based; details: B16-F10, 48 h
Summary of the method: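 Cancer cell lines were exposed to drug for 48 h, and the 50% inhibitory concentration was determined. Values are averages of three individual experiments. A549, HCT-116, BT-474 and MDA-MB-231 are human lines; B16F10 is a murine melanoma line.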

HCT-116 [16] = assay: Induction of apoptosis in human HCT-116 cells assessed as condensed DNA at 0.5 to 2.5 uM incubated for 48 hrs by DAPI staining based fluorescence microscopic analysis; type: functional, cell-based; details: dose microM 0.5-2.5, time 48.0 hrs; summary of the method: as §1

With `O=C(/C=C\Nc1ccc(Cl)cc1)c1nc(-c2ccc(F)cc2)n2ccccc12` the Activity (HCT-116 [1]) was “Dose-dependent effect”, the Activity (HCT-116 [2]) was 13.3% and the Activity (HCT-116 [3]) was 3.49%. It also gave an Activity (HCT-116 [4]) of 0.68%, an Activity (HCT-116 [5]) of 6.17% and an Activity (HCT-116 [6]) of 20.53%. For the same molecule, the Activity (HCT-116 [7]) was 20.68%, the Activity (HCT-116 [8]) was “Dose-dependent effect” and the Activity (HCT-116 [9]) was “Active”. The Activity (HCT-116 [10]) was “Active”, the Activity (HCT-116 [11]) was “Dose-dependent effect” and the inhibition (HCT-116 [12]) was “Dose-dependent effect”. The Activity (HCT-116 [13]) was “Dose-dependent effect”, the Activity (HCT-116 [14]) was 8.5% and the Activity (HCT-116 [15]) was 7%. The IC50 (B16-F10) was 11 µM and the Activity (HCT-116 [16]) was “Active”.
